Columns and labels:
Plasma = experiment: Drug uptake in mouse plasma at 100 mg/kg, po via gavage at 0.5 to 4 hrs post dose by LC-MS/MS analysis; format: ADME, organism-based; details: in vivo
Summary of the method: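 Plasma concentrations in mice were measured at 0.5 and 4 h after a 100 mg/kg oral dose given as a 0.5% CMC suspension.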

[1] = Oral bioavailability in rat; format: ADME, organism-based; details: in vivo

Compound	Drug uptake (Plasma)	bioavailability [1]
Cc1ccc(C(=O)c2sc3cc(O)ccc3c2Oc2ccc(/C=C/C(=O)O)cc2)c(C)c1	Active	–
Cc1cc(Cl)cc(C)c1C(=O)c1sc2cc(O)ccc2c1Oc1ccc(/C=C/C(=O)O)cc1	Active	–
Oc1ccc2c(c1)CC[C@H](c1ccccc1)[C@@H]2c1ccc(OCCN2CCCC2)cc1 [LASOFOXIFENE]	–	> 60%
Cc1cc(F)cc(C)c1C(=O)c1sc2cc(O)ccc2c1Oc1ccc(/C=C/C(=O)O)cc1 [RINTODESTRANT]	Active	–

Source: ChEMBL document CHEMBL3997798, “Novel Selective Estrogen Receptor Downregulators (SERDs) Developed against Treatment-Resistant Breast Cancer” (J Med Chem, 2017)
